# ERAP1 inh = ERAP1 (human) enzyme inhibition; 340,000 tested, 0.15% active; inhibition, % at 10.7 µM; Q9NZ08; AID 652197; recombinant ERAP1, Leu-AMC fluorescence, 60 min;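 active = mean replicate inhibition of at least 30%, or all replicates individually reaching that 30% level; inactive = mean below 30% and not every replicate reaching it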;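 also: 0% = neutral control wells and 100% = L-leucinethiol positive control wells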
# F508del corr = CFTR F508del correction in bronchial cells | activity (quench increase), % at 7.58 µM | CFBE cells, YFP halide quenching; stimulated with forskolin plus potentiator P3; % fluorescence drop versus neutral controls | 350,000 tested, 0.36% active;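 active = mean added fluorescence quench of at least 8% versus neutral control, with both replicates also reaching 8%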;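 also: cells transiently co-express mutant CFTR-F508del with the halide-sensitive YFP; corrector assay measuring rescue of mutant channel to the surface after 24 h compound exposure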
# E-selectin induc = E-selectin induction on HUVECs | P16581 | HUVEC E-selectin immunofluorescence imaging; normalized: neutral wells 0, TNF-alpha wells 100 | activation, % at 7.58 µM | 260,000 tested, 0.37% active | AID 686992;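 active = mean E-selectin-positive cell signal at least 10% of the positive control, reached in at least 60% of replicates, without over 20% cell loss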
#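 Test system – human umbilical vein endothelial cells (HUVEC), E-selectin induction · Input – 3,000 HUVEC seeded per well · Buffer or medium – EGM-2, gelatin · Compound dosing – single-point compound dose · Detection – immunofluorescence imaging · Measure – percent E-selectin-positive cells · Controls – TNF-alpha high, DMSO low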
# DENV2 CPE = DENV2-induced cell death inhibition; DENV2-infected cells, cytopathic effect rescue, plate reader; CPE inhibition, % at 9.99 µM; 350,000 tested, 1.7% active; AID 651640; in the data active = CPE inhibition above about 20%, passing the limit was not always enough; tested in BHK-21 cells;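 also: 0% = median of neutral control wells and 100% = median of positive control wells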
# FGF22 binding = shifts melting point of recombinant human FGF22 | 340,000 tested, 1.5% active | activity (Tm shift, normalised), % at 9.99 µM | recombinant FGF22 thermal shift, SYPRO orange fluorescence; percent of sucrose octasulfate shift, DMSO zero | Q9HCT0;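 active = mean Tm shift, scaled 0 neutral to 100 positive control, at about 1.3% or above, every replicate too, limit read from the data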
# * = called active by the depositor; . = no result shown. Only some compounds are listed: those with a hit (about 3.7% of all), similar ones and a draw of the others.
SMILES,ERAP1 inh,F508del corr,E-selectin induc,DENV2 CPE,FGF22 binding
CNS(=O)(=O)c1cccc(C(=O)OCC(=O)Nc2ccc(N3CCCCC3)cc2)c1,1,-4,.,1,43*
COc1ccc(NC(=O)Nc2cccc3c2O[C@H](CN(C)C(=O)NC2CCCCC2)[C@H](C)CN([C@@H](C)CO)C3=O)cc1,0,1,1,88*,0
CCCC(=O)Nc1ccc2c(c1)C(=O)N(C)[C@@H]1CC[C@@H](CC(=O)NCCCN(C)C)O[C@H]1CO2,2,0,0,16,0
O=C(C1CCC1)N1CC(=O)N2[C@@H](CO)[C@@H](c3ccc(C4=CCCCC4)cc3)[C@@H]2C1,2,-1,0,-7,.
C[C@H](CO)N1C[C@H](C)[C@H](CN(C)C(=O)C2CC2)OCc2ccccc2-c2c(n(C)c3ccccc23)C1=O,0,-2,1,-1,0
Cc1cc(/C=C2\SC(=O)NC2=O)c(C)n1-c1ccc(N2CCOCC2)cc1,67*,-4,0,4,0
C[C@@H]1CCCCO[C@H](CN(C)Cc2ccc(Cl)c(Cl)c2)[C@H](C)CN([C@@H](C)CO)C(=O)c2cc(NS(=O)(=O)c3ccccc3)ccc2O1,-3,3,0,32*,1
COc1ccc(S(=O)(=O)N[C@H]2C=C[C@@H](CC(=O)NCCc3ccccc3)O[C@@H]2CO)cc1,-1,-1,0,24*,0
COc1ccc(NC(=O)N[C@@H]2CC[C@H](CCNC(=O)c3ccccc3F)O[C@@H]2CO)cc1,-1,1,0,17,0
CC(=O)N1[C@@H](CO)[C@@H](c2ccc(-c3cccc(F)c3)cc2)[C@@H]1CNC(=O)C1CC1,.,4,0,7,.
C[C@H]1CCCCO[C@H](CN(C)C(=O)Nc2cccc3ccccc23)[C@@H](C)CN([C@@H](C)CO)C(=O)c2cc(NC(=O)Nc3ccc4c(c3)OCO4)ccc2O1,-2,1,0,5,12*
Cc1noc(C)c1NC(=O)Nc1ccc2c(c1)C(=O)N([C@@H](C)CO)C[C@H](C)[C@H](CN(C)Cc1ccccc1)O2,1,-2,0,23*,0
O=C(O)c1c(-c2ccc(Cl)cc2)cn2ccccc12,-2,-1,.,0,43*
C[C@@H]1CN([C@H](C)CO)C(=O)c2cccc(NC(=O)c3ccc(-c4nccs4)cc3)c2O[C@@H]1CN(C)Cc1ccc(-c2ccccc2)cc1,1,2,0,-4,0
Cc1ccc(-c2ccc3c(c2)O[C@@H](CN(C)Cc2ccccn2)[C@@H](C)CN([C@@H](C)CO)S3(=O)=O)cc1,-1,3,0,-5,0
COc1ccc(S(=O)(=O)N(C)C[C@@H]2Oc3ccc(NS(=O)(=O)c4cccs4)cc3C(=O)N([C@H](C)CO)C[C@H]2C)cc1,-1,-2,0,-1,0
CCOC(=O)C(NC(=O)c1cccc(Cl)c1)(OCc1ccccc1)C(F)(F)F (stereo not drawn),1,.,-2,8,33*
CCCNC(=O)[C@H]1[C@H](CO)[C@H]2Cn3c(ccc(-c4ccccc4F)c3=O)[C@H]2N1CC1CC1,-2,.,-1,1,0
Cc1ccc(CN2C(=O)CCC2C(=O)NCCN2CCN(c3cccc(Cl)c3)CC2)cc1 (stereo not drawn),31*,0,0,6,0
COc1cccc(-c2ccc([C@H]3[C@@H](CO)N4C(=O)CN(C(=O)c5ccncc5)C[C@@H]34)cc2)c1,0,2,0,3,.
O=S(=O)(c1cccc(-c2n[nH]c(=S)n2-c2cccc(C(F)(F)F)c2)c1)N1CCOCC1,5,-1,1,5,0
Fc1ccccc1C1c2[nH]c3ccccc3c2CCN1CCCn1cccn1 (stereo not drawn),-6,0,.,31*,0
Cc1ccc(NC(=O)c2ccc(S(=O)(=O)N3CC(C)CC(C)C3)cc2)cc1S(=O)(=O)N1CCOCC1 (stereo not drawn),0,3,.,46*,0
C[C@H](CO)N1C[C@H](C)[C@@H](CN(C)S(C)(=O)=O)OCCCC[C@H](C)Oc2ccc(NS(=O)(=O)c3ccc(Cl)cc3)cc2C1=O,0,0,0,-6,0

# Screening data as filed in PubChem BioAssay.
